Data reported in ChEMBL document CHEMBL4616704, “Discovery of an Atropisomeric PI3Kβ Selective Inhibitor through Optimization of the Hinge Binding Motif” (ACS Med Chem Lett, 2020).
Values joined by “and” are separate entries in the source; they are usually repeats but may differ in a detail not shown here. Identical values can stand only once.

Key:
[1] = target: PI3-kinase p110-delta/p85-alpha (Homo sapiens, UniProt O00329); experiment: Inhibition of human p110delta catalytic subunit/p85alpha using PIP2 as substrate after 30 mins in presence of ATP at 2xKm concentration by TR-FRET assay; type: protein-complex assay
Sequence of PI3-kinase p110-delta/p85-alpha (P27986 whole entry, canonical isoform): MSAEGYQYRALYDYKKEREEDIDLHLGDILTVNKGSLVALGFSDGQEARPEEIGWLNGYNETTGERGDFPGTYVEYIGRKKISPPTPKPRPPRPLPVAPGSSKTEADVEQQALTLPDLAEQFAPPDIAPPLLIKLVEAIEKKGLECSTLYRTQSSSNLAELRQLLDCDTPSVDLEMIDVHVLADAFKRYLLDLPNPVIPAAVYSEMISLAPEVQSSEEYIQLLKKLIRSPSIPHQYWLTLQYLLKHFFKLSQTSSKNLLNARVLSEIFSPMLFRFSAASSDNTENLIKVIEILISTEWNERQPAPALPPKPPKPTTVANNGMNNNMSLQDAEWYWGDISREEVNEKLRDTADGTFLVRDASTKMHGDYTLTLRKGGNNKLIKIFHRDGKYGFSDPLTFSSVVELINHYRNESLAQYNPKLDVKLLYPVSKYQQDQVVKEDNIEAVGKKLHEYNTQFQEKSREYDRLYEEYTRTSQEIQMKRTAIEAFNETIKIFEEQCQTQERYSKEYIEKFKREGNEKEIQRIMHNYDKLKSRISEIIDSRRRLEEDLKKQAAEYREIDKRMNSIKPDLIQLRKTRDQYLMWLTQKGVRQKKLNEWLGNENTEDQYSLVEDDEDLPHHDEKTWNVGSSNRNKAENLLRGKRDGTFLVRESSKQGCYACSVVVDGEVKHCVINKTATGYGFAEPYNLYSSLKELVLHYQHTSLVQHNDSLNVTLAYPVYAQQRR
Sequence of PI3-kinase p110-delta/p85-alpha (O00329 whole entry, canonical isoform): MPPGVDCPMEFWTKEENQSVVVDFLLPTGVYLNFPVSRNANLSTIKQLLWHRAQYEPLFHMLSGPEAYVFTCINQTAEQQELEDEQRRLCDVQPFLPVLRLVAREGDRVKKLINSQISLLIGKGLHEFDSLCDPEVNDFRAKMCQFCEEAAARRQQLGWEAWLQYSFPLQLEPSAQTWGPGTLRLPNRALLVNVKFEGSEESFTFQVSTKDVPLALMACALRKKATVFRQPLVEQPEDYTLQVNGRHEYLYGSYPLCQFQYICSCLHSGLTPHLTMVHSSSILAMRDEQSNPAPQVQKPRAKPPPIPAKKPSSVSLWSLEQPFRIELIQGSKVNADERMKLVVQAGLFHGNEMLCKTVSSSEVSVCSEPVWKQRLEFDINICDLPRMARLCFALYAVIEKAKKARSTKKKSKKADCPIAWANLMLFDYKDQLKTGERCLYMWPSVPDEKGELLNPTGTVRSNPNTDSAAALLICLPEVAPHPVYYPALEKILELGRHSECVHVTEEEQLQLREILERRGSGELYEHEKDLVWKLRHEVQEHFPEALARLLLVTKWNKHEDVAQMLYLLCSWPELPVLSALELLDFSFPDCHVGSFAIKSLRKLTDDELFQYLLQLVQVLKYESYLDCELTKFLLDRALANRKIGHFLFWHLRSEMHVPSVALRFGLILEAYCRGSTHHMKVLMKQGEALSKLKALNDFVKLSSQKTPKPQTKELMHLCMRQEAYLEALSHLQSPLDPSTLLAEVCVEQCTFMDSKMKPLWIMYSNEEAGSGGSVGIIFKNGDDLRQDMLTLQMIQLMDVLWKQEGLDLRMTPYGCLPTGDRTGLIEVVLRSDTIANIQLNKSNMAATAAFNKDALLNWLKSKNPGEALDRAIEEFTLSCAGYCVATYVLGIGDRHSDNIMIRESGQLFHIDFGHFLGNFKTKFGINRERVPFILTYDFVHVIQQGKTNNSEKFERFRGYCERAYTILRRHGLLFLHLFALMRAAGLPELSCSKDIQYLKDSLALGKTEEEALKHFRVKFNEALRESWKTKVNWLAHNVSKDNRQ
Method in brief: (§1)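 Class I PI3K isoforms assayed in vitro for kinase inhibition with ATP at 2Km steady-state concentration; IC50 values averaged over at least 2 determinations.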

[2] = target: Phosphatidylinositol 4,5-bisphosphate 3-kinase catalytic subunit gamma isoform (Homo sapiens, UniProt P48736); experiment: Inhibition of human full length p110gamma using PIP2 as substrate after 30 mins in presence of ATP at 2xKm concentration by TR-FRET assay
[3] = target: PI3-kinase p110-alpha/p85-alpha (Homo sapiens, UniProt P42336); experiment: Inhibition of human full length p110alpha/p85alpha using PIP2 as substrate after 30 mins in presence of ATP at 2xKm concentration by TR-FRET assay; type: protein-complex assay; method in brief: as §1
Sequence of PI3-kinase p110-alpha/p85-alpha (P27986 whole entry, the tested form may be a part): as the sequence (P27986 whole entry, canonical isoform) above
Sequence of PI3-kinase p110-alpha/p85-alpha (P42336 whole entry, the tested form may be a part): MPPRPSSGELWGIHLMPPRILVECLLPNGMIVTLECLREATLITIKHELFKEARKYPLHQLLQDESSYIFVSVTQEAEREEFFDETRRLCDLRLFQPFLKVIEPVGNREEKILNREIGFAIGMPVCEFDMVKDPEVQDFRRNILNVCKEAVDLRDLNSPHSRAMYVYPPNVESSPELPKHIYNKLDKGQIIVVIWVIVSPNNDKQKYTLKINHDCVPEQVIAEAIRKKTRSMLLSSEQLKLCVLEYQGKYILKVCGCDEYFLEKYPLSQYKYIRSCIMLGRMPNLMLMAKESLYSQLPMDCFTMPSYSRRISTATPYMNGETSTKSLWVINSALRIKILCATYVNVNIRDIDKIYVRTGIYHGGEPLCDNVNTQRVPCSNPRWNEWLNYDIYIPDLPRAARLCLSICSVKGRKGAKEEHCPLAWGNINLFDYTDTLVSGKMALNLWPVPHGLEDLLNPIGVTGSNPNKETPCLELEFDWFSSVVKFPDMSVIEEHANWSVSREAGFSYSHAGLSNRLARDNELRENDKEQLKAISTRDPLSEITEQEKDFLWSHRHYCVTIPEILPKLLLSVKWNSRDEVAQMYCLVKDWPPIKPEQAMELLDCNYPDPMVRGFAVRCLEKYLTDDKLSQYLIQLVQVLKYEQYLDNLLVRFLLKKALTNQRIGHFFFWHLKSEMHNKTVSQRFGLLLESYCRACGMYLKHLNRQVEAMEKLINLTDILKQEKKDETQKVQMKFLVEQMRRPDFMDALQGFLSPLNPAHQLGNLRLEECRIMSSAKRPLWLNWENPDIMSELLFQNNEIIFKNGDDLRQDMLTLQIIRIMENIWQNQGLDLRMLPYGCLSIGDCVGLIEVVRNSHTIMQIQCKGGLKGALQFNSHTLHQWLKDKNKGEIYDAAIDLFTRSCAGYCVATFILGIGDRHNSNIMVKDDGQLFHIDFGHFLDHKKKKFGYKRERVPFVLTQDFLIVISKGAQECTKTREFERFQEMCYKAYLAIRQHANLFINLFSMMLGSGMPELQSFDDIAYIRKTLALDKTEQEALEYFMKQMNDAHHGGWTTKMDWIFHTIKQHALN

[4] = Protein binding in rhesus monkey plasma at 1 mg/kg administered as iv infusion for 30 mins and measured after 24 hrs by ESI-LC/MS/MS analysis; type: ADME, organism-based, Macaca mulatta; conditions: read-out: PPB (converted)
[5] = Oral bioavailability in cynomolgus monkey at 5 mg/kg dosed via gavage after 24 hrs by ESI-LC/MS/MS analysis; type: ADME, organism-based, Macaca fascicularis; conditions: in vivo
[6] = Clearance in cynomolgus monkey at 1 mg/kg administered as iv infusion for 30 mins and measured after 24 hrs by ESI-LC/MS/MS analysis; type: ADME, organism-based, Macaca fascicularis; conditions: in vivo
[7] = Apparent permeability across basolateral to apical side in human Caco2 cells at 10 uM after 1 to 2 hrs by LC/MS/MS analysis; type: ADME, cell-based; conditions: Caco-2
[8] = target: Voltage-gated inwardly rectifying potassium channel KCNH2 (Homo sapiens, UniProt Q12809); experiment: Inhibition of human ERG
Method in brief: (§2)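 Binding-assay format used to measure inhibition of major human CYP450 enzymes and hERG.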

[9] = Volume of distribution at steady state in cynomolgus monkey at 1 mg/kg administered as iv infusion for 30 mins and measured after 24 hrs by ESI-LC/MS/MS analysis; type: ADME, organism-based, Macaca fascicularis; conditions: in vivo, read-out: Vdss
[10] = Oral bioavailability in Sprague-Dawley rat at 5 mg/kg dosed via gavage after 24 hrs by ESI-LC/MS/MS analysis; type: ADME, organism-based; conditions: in vivo
[11] = target: T1, Phosphatidylinositol 4,5-bisphosphate 3-kinase catalytic subunit beta isoform (Homo sapiens, UniProt P42338); experiment: Inhibition of PI3Kbeta in PTEN-deficient human LNCaP C4-2 cells assessed as reduction in AKT phosphorylation at Ser473 residue after 2 hrs by mesoscale assay; type: cell-based
T1 sequence (P42338 whole entry, canonical isoform): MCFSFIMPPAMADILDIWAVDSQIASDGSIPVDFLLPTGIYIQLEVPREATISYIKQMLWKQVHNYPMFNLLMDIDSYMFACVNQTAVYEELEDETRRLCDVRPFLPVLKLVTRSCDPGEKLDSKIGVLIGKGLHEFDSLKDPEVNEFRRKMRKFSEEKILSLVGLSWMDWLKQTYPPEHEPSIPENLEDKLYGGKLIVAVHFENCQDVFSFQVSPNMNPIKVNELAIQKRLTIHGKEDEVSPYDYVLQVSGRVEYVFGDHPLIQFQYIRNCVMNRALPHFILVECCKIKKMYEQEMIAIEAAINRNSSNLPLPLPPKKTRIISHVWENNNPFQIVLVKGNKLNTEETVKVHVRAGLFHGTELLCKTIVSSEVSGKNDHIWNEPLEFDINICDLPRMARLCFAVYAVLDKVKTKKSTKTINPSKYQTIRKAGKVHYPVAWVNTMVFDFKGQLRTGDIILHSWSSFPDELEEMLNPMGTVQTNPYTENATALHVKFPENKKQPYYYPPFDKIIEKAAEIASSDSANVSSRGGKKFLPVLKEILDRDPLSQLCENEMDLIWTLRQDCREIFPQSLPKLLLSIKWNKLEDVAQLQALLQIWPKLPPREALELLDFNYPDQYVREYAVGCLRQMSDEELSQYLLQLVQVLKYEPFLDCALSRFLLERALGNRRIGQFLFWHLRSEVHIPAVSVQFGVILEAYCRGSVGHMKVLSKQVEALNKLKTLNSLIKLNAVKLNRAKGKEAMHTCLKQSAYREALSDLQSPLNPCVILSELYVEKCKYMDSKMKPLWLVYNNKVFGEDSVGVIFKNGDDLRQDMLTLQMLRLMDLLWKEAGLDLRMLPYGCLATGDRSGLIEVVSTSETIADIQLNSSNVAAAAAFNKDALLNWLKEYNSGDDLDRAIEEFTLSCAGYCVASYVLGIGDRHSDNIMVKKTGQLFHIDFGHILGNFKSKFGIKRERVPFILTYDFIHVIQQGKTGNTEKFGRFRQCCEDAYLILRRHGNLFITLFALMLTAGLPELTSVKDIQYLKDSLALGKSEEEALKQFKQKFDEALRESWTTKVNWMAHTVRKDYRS
Method in brief: (§3)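 Cellular readout: pAKT1 Ser473 normalized to total AKT1, expressed as units pAKT1 Ser473 per nanogram total AKT1; cells treated under serum-free conditions.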

[12] = target: T1, Phosphatidylinositol 4,5-bisphosphate 3-kinase catalytic subunit beta isoform; experiment: Inhibition of PI3Kbeta in PTEN-deficient human LNCAP cells assessed as reduction in AKT phosphorylation at Ser473 residue after 2 hrs by mesoscale assay; type: cell-based; method in brief: as §3
[13] = Dissociation constant, acidic pKa of compound; type: physicochemical
[14] = target: T1, Phosphatidylinositol 4,5-bisphosphate 3-kinase catalytic subunit beta isoform; experiment: Inhibition of PI3Kbeta in PTEN-deficient human PC3 cells assessed as reduction in AKT phosphorylation at Ser473 residue after 2 hrs by mesoscale assay; type: cell-based, PC-3; method in brief: as §3
CYP450 = CYP450 (Homo sapiens, UniProt P04798+P05177+P05181+P08684+P10632+P10635+P11509+P11712+P13584+P20813+P20815+P20853+P24462+P24903+P33260+P33261+P51589+P78329+P98187+Q02928+Q08477+Q16678+Q16696+Q5TCH4+Q6VVX0+Q7Z449+Q8TAV3+Q96SQ9+Q9HB55); experiment: Inhibition of human CYP450; type: ADME, protein assay; method in brief: as §2
[15] = Protein binding in Sprague-Dawley rat plasma at 1 mg/kg administered as iv infusion for 30 mins and measured after 24 hrs by ESI-LC/MS/MS analysis; type: ADME, organism-based; conditions: read-out: PPB (converted)
[16] = target: T1, Phosphatidylinositol 4,5-bisphosphate 3-kinase catalytic subunit beta isoform; experiment: Inhibition of PI3Kbeta in PTEN-deficient human MDA-MB-415 cells assessed as reduction in AKT phosphorylation at Ser473 residue after 2 hrs by mesoscale assay; type: cell-based; method in brief: as §3
[17] = Genotoxicity in Salmonella typhimurium by Ames test; type: toxicity; conditions: salmonella enterica subsp. enterica serovar typhimurium
Cytochrome P450 3A4 = Cytochrome P450 3A4 (Homo sapiens, UniProt P08684); experiment: Inhibition of human CYP3A4; type: ADME
Sequence of Cytochrome P450 3A4 (P08684 whole entry, the tested form may be a part): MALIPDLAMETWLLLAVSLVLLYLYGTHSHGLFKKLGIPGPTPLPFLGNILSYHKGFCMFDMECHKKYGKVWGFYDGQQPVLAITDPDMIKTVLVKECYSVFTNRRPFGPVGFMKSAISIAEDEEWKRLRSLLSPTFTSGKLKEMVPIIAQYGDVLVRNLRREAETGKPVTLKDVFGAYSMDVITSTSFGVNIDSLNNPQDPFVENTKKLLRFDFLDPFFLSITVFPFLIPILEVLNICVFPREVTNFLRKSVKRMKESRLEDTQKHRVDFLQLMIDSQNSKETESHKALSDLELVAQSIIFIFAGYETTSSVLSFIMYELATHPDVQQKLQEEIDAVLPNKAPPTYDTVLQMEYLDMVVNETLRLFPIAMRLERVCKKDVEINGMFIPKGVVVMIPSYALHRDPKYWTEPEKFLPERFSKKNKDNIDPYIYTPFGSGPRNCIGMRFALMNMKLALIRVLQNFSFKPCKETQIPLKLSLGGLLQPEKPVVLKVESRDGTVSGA

[18] = Volume of distribution at steady state in rhesus monkey at 1 mg/kg administered as iv infusion for 30 mins and measured after 24 hrs by ESI-LC/MS/MS analysis; type: ADME, organism-based, Macaca mulatta; conditions: in vivo, read-out: Vdss
[19] = Protein binding in Beagle dog plasma at 1 mg/kg administered as iv infusion for 30 mins and measured after 24 hrs by ESI-LC/MS/MS analysis; type: ADME, organism-based, Canis lupus familiaris; conditions: read-out: PPB (converted)
[20] = Protein binding in cynomolgus monkey plasma at 1 mg/kg administered as iv infusion for 30 mins and measured after 24 hrs by ESI-LC/MS/MS analysis; type: ADME, organism-based, Macaca fascicularis; conditions: read-out: PPB (converted)
[21] = target: T1, Phosphatidylinositol 4,5-bisphosphate 3-kinase catalytic subunit beta isoform; experiment: Inhibition of PI3Kbeta in PTEN-deficient human ZR-75-1 cells assessed as reduction in AKT phosphorylation at Ser473 residue after 2 hrs by mesoscale assay; type: cell-based; method in brief: as §3
[22] = Clearance in human hepatocytes at 1 uM measured up to 250 mins by UHPLC-HRMS analysis; type: ADME, cell-based, Hepatocyte; conditions: 250 min, 1 µM
[23] = Apparent permeability across apical to basolateral side in human Caco2 cells at 10 uM after 1 to 2 hrs by LC/MS/MS analysis; type: ADME, cell-based; conditions: Caco-2
PI3K p110 beta/p85 alpha = PI3K p110 beta/p85 alpha (Homo sapiens, UniProt P42338); experiment: Inhibition of recombinant human full-length N-terminal His6-tagged p110beta/human recombinant full-length untagged p85alpha expressed in baculovirus infected Sf21 insect cells using PIP2 as substrate after 30 mins in presence of ATP at 2xKm concentration by TR-FRET assay; method in brief: as §1
Sequence of PI3K p110 beta/p85 alpha (P27986 whole entry): as the sequence (P27986 whole entry, canonical isoform) above
Sequence of PI3K p110 beta/p85 alpha (P42338 whole entry): as the sequence (P42338 whole entry, canonical isoform) above

Compound: Cc1cc(C(C)Nc2ccccc2)c2nc(N3CCOCC3)cc(=O)n2c1 (stereo unspecified)
- IC50 [1]: 0.5 µM
- IC50 [2]: > 10 µM
- IC50 [3]: 7.6 µM

Compound: Cc1nc2c(-c3nnc[nH]3)cc(-c3ccnc(N)c3F)cc2n1-c1ccnc2c(F)ccc(F)c12
- fraction unbound at 24 h [4]: 0.07
- bioavailability [5]: 64%
- clearance [6]: 2.17 mL/min/kg
- Papp B→A at 10 µM [7]: 31 ×10⁻⁶ cm/s
- IC50 [8]: > 25 µM
- Vd [9]: 0.5 L/kg
- bioavailability [10]: 60%
- EC50 [11]: 0.015 µM
- EC50 [12]: 0.053 µM
- pKa [13]: 4.8
- EC50 [14]: 0.009 µM
- IC50 (CYP450): > 25 µM
- fraction unbound at 24 h [15]: 0.19
- EC50 [16]: 0.012 µM
- Activity [17]: Non-Toxic
- IC50 (Cytochrome P450 3A4): > 25 µM
- Vd [18]: 0.6 L/kg
- fraction unbound at 24 h [19]: 0.08
- fraction unbound at 24 h [20]: 0.06
- EC50 [21]: 0.006 µM

Compound: Cc1nc2c(-c3nnc[nH]3)cc(-c3ccnc(C(F)F)c3)cc2n1-c1ccnc2c(F)ccc(F)c12
- IC50 [1]: 0.402 µM
- IC50 [2]: 9.42 µM
- IC50 [3]: 0.68 µM

Compound: Cc1nc2c(-c3nnc[nH]3)cc(-c3c(F)cnc(N)c3F)cc2n1-c1ccnc2c(F)ccc(F)c12
- IC50 [1]: 1.66 µM
- IC50 [2]: > 10 µM
- IC50 [3]: 2.52 µM

Compound: Cc1nc2c(-c3nnc[nH]3)cc(-c3ccncc3)cc2n1-c1ccnc2c(F)ccc(F)c12
- IC50 [2]: > 10 µM
- pKa [13]: 5.3
- IC50 (Cytochrome P450 3A4): 1 µM
- CLH [22]: 4 mL/min/kg and 10.2 mL/min/kg

Compound: Clc1cccc2c(-n3cnc4c(-c5ncn[nH]5)cc(-c5ccncc5)cc43)ccnc12
- IC50 [1]: 0.1 µM
- IC50 [2]: 5.3 µM
- IC50 [3]: 0.35 µM

Compound: CNc1nccc(-c2cc(-c3nnc[nH]3)c3nc(C)n(-c4ccnc5c(F)ccc(F)c45)c3c2)c1F
- IC50 [1]: > 10 µM
- IC50 [2]: > 10 µM
- IC50 [3]: > 10 µM

Compound: Cc1cc(-c2cc(-c3nnc[nH]3)c3nc(C)n(-c4ccnc5c(F)ccc(F)c45)c3c2)ccn1
- IC50 [1]: 0.3 µM and 0.122 µM and 1.11 µM
- IC50 [2]: > 10 µM
- pKa [13]: 5.9
- IC50 (Cytochrome P450 3A4): 19 µM

Compound: Cc1nccc(-c2cc(-c3nnc[nH]3)c3nc(C)n(-c4ccnc5c(F)ccc(F)c45)c3c2)n1
- IC50 [1]: 0.035 µM
- IC50 [2]: 2.72 µM
- IC50 [3]: 0.055 µM

Compound: Cc1nc2c(-c3nnc[nH]3)cc(-c3ccnc(N)c3)cc2n1-c1ccnc2c(F)ccc(F)c12
- Papp A→B at 10 µM [23]: 1.7 ×10⁻⁶ cm/s
- Papp B→A at 10 µM [7]: 18 ×10⁻⁶ cm/s
- IC50 [2]: > 10 µM
- pKa [13]: 6.1
- IC50 (Cytochrome P450 3A4): > 25 µM

Compound: Cc1cc(-c2cc(-c3nnc[nH]3)c3nc(C)n(-c4ccnc5c(F)ccc(F)c45)c3c2)ncn1
- IC50 [1]: 1.14 µM
- IC50 [2]: > 10 µM
- IC50 [3]: 1.27 µM

Compound: Cc1nc2c(-c3nnc[nH]3)cc(-c3ccnc(N)c3Cl)cc2n1-c1ccnc2c(F)ccc(F)c12
- IC50 [1]: 0.297 µM
- IC50 [2]: > 10 µM
- IC50 [3]: 0.89 µM

Compound: Cc1c(-c2cc(-c3nnc[nH]3)c3nc(C)n(-c4ccnc5c(F)ccc(F)c45)c3c2)ccnc1N
- IC50 [1]: > 10 µM
- IC50 [2]: > 10 µM
- IC50 (PI3K p110 beta/p85 alpha): 2.86 µM
- IC50 [3]: > 10 µM

Compound: Cc1nc2c(-c3nnc[nH]3)cc(-c3ccnc(Cl)c3)cc2n1-c1ccnc2c(F)ccc(F)c12
- IC50 [1]: 0.052 µM
- IC50 [2]: 6.27 µM
- IC50 [3]: 0.075 µM

Compound: Clc1cccc2c(-n3cnc4c(-c5nnc[nH]5)cc(N5CCOCC5)cc43)ccnc12
- IC50 [1]: 0.012 µM
- IC50 [2]: 0.35 µM
- IC50 [3]: 0.06 µM

Compound: Cc1cc(-c2cc(-c3nnc[nH]3)c3nc(C)n(-c4ccnc5c(F)ccc(F)c45)c3c2)cc(N)n1
- IC50 [1]: 2.59 µM
- IC50 [2]: > 10 µM
- IC50 [3]: 6.84 µM

Compound: Cc1nc2c(-c3nnc[nH]3)cc(-c3cc(N)ncc3F)cc2n1-c1ccnc2c(F)ccc(F)c12
- IC50 [1]: 0.302 µM
- IC50 [2]: > 10 µM
- IC50 [3]: 1.5 µM

Compound: C[C@@H](Nc1cc(F)cc(F)c1)c1cc(C(=O)N(C)C)cc2c(=O)cc(N3CCOCC3)oc12 [AZD-8186]
- IC50 [1]: 0.036 µM
- IC50 [2]: 6 µM
- IC50 [3]: 0.45 µM
